Series [1] deals with Rat. As to the kind of experiment: concentration in plasma after dosing. Particulars: 4 h; dosed: Wyeth-14643; 5.0 mg/kg; oral; Male; Sprague-Dawley.
Series [2] concerns Rat. As to the kind of experiment: concentration in plasma after dosing. The settings on record: 2 h; dosed: Wyeth-14643; 2.0 mg/kg; iv; Male; Sprague-Dawley.
Series [3] deals with Rat. As to the kind of experiment: concentration in plasma after dosing. The settings on record: 2 h; dosed: Wyeth-14643; 2.0 mg/kg; iv; Male; Sprague-Dawley. The source holds these as a separate data set.
In series [4] the test system is Rat. Put plainly: concentration in plasma after dosing. Particulars: 3 h; dosed: Bis 2-Chloroethoxy Methane; 40 mg/kg; iv; Male; Harlan Sprague Dawley.
For series [5], the system named is Rat. As to the kind of experiment: concentration in plasma after dosing. The settings on record: 1 h; dosed: Bis 2-Chloroethoxy Methane; 20 mg/kg; iv; Male; F344.
Series [6] has as its system Rat. As to the kind of experiment: concentration in plasma after dosing. The settings on record: 40 min; dosed: Bis 2-Chloroethoxy Methane; 20 mg/kg; iv; Female; F344.
In series [7] the test system is Rat. Put plainly: concentration in brain after dosing. The settings on record: 1 h; dosed: Fluorotelomer alcohol 8+2; 24 mg/kg; oral; Male; Harlan Sprague Dawley.
For series [8], the system named is Rat. Put plainly: concentration in brain after dosing. Particulars: 0.5 h; dosed: Fluorotelomer alcohol 8+2; 80 mg/kg; oral; Female; Harlan Sprague Dawley.
Series [9] relates to Rat. Put plainly: concentration in plasma after dosing. The settings on record: dosed: Fluorotelomer alcohol 8+2, 24 mg/kg, oral, Male, Harlan Sprague Dawley.
The subject of series [10] is Rat. As to the kind of experiment: concentration in plasma after dosing. The settings on record: dosed: Fluorotelomer alcohol 8+2, 40 mg/kg, iv, Female, Harlan Sprague-Dawley.
Series [11] has as its system Rat. Put plainly: concentration in brain after dosing. The settings on record: 6 h; dosed: Fluorotelomer alcohol 8+2; 24 mg/kg; oral; Male; Harlan Sprague Dawley.
Series [12] has as its system Rat. As to the kind of experiment: concentration in plasma after dosing. Particulars: 5 min; dosed: Di-n-butyl phthalate; 50 mg/kg; oral; Male; Sprague-Dawley.
Series [13] relates to Rat. Put plainly: concentration in plasma after dosing. Particulars: 5 min; dosed: Di-n-butyl phthalate; 20 mg/kg; iv; Male; Sprague-Dawley.
Series [14] deals with Rat. Put plainly: concentration in plasma after dosing. Particulars: 40 min; dosed: Di-n-butyl phthalate; 50 mg/kg; oral; Male; Sprague-Dawley.
Series [15] concerns Rat. Put plainly: concentration in plasma after dosing. The settings on record: 6 h; dosed: Di-n-butyl phthalate; 20 mg/kg; iv; Male; Sprague-Dawley.
For series [16], the system named is Rat. Put plainly: concentration in plasma after dosing. Particulars: 5 min; dosed: Di-n-butyl phthalate; 100 mg/kg; oral; Male; Sprague-Dawley.
Series [17] concerns Rat. As to the kind of experiment: concentration in plasma after dosing. The settings on record: 6 h; dosed: Di-n-butyl phthalate; 100 mg/kg; oral; Male; Sprague-Dawley.
Series [18] relates to Rat. As to the kind of experiment: concentration in liver after dosing. Particulars: 24 h; dosed: Perfluorodecanoic acid; 10 mg/kg; oral; Male; Harlan Sprague Dawley.
Series [19] concerns Rat. Put plainly: concentration in liver after dosing. Particulars: 1 h; dosed: Perfluorodecanoic acid; 10 mg/kg; oral; Female; Harlan Sprague Dawley.
Series [20] relates to Rat. As to the kind of experiment: concentration in kidney after dosing. Particulars: 3360 h; dosed: Perfluorodecanoic acid; 10 mg/kg; oral; Female; Harlan Sprague Dawley.
For series [21], the system named is Rat. Put plainly: concentration in brain after dosing. Particulars: 1848 h; dosed: Perfluorodecanoic acid; 10 mg/kg; oral; Male; Harlan Sprague Dawley.
In series [22] the test system is Rat. As to the kind of experiment: concentration in plasma after dosing. The settings on record: 1.5 h; dosed: Primidone; 80 mg/kg; oral; Male; F344.
For series [23], the system named is Rat. As to the kind of experiment: concentration in plasma after dosing. Particulars: 9 h; dosed: Primidone; 30 mg/kg; oral; Male; F344.
The test system of series [24] is Rat. Put plainly: concentration in plasma after dosing. Particulars: 12 h; dosed: Primidone; 130 mg/kg; oral; Female; F344.
Series [25] relates to Rat. As to the kind of experiment: concentration in thymus after dosing. Particulars: 8 h; dosed: Thiodiglycolic Acid; 20 mg/kg; iv; Female; Harlan Sprague Dawley.
The subject of series [26] is Rat. As to the kind of experiment: concentration in thymus after dosing. The settings on record: 4 h; dosed: Thiodiglycolic Acid; 20 mg/kg; iv; Female; Harlan Sprague Dawley.
Series [27] deals with Rat. Put plainly: concentration in liver after dosing. Particulars: 1 h; dosed: Thiodiglycolic Acid; 20 mg/kg; iv; Female; Harlan Sprague Dawley.
Series [28] deals with Rat. As to the kind of experiment: concentration in heart after dosing. Particulars: 5.333 h; dosed: Thiodiglycolic Acid; 20 mg/kg; iv; Female; Harlan Sprague Dawley.
The subject of series [29] is Rat. As to the kind of experiment: concentration in heart after dosing. The settings on record: 5.333 h; dosed: Thiodiglycolic Acid; 20 mg/kg; iv; Female; Harlan Sprague Dawley. The source holds these as a separate data set.
The test system of series [30] is Rat. As to the kind of experiment: concentration in liver after dosing. The settings on record: 40 min; dosed: Thiodiglycolic Acid; 20 mg/kg; iv; Male; Harlan Sprague Dawley.
For series [31], the system named is Rat. As to the kind of experiment: concentration in heart after dosing. The settings on record: 3 h; dosed: Thiodiglycolic Acid; 20 mg/kg; iv; Female; Harlan Sprague Dawley.
Series [32] deals with Rat. As to the kind of experiment: concentration in liver after dosing. Particulars: 10 h; dosed: Thiodiglycolic Acid; 20 mg/kg; iv; Female; Harlan Sprague Dawley.
The test system of series [33] is Rat. As to the kind of experiment: concentration in heart after dosing. The settings on record: 3 h; dosed: Thiodiglycolic Acid; 20 mg/kg; iv; Female; Harlan Sprague Dawley. The source holds these as a separate data set.
Series [34] deals with Rat. Put plainly: concentration in plasma after dosing. The settings on record: 10 h; dosed: Thiodiglycolic Acid; 20 mg/kg; iv; Male; F344.
The test system of series [35] is Rat. Put plainly: concentration in plasma after dosing. Particulars: 2 min; dosed: dichloroacetic acid; 10 mg/kg; iv; Male; F344.
Another series relates to human. As to the kind of experiment: concentration in plasma after dosing; negative times count back from the end of exposure. The settings on record: dosed: trichloroethylene, 100 ppm, inhalation, duration: 4 hr, person, during exposure. The gist of the method:
(§1)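 Points were largely digitised from plot screenshots with WebPlotDigitizer or otherwise copied from tables, and they remain in the units each source reported. They come from published in vivo toxicokinetic studies and two structured collections. Sampling and analytical methods follow each source and were often not reported.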

The subject of another series is dog. Particulars: dosed: tetrachloroethylene, 142 ppm, inhalation, duration: 4 hr, male, beagle. The gist of the method: as §1

Each structure is given as a SMILES string.

Consider `Cc1cccc(Nc2cc(Cl)nc(SCC(=O)O)n2)c1C`, for which the results for the concentration in plasma with Rat [1], in the series on Rat [2] and with Rat [3] were 1200 ng/mL, 870 ng/mL and 670 ng/mL, respectively.

Consider `ClCCOCOCCCl` [Bis 2-Chloroethoxy Methane], for which the concentration in plasma came to 287 ng/mL in the series on Rat [4], 1320 ng/mL in the series on Rat [5] and 1410 ng/mL with Rat [6].

As to `OCCC(F)(F)C(F)(F)C(F)(F)C(F)(F)C(F)(F)C(F)(F)C(F)(F)C(F)(F)F` [Fluorotelomer alcohol 8+2], the concentration in brain is 2520 ng/g in the series with Rat [7], 4390 ng/g in the series with Rat [8] and 323 ng/g with Rat [11]. Moreover, the concentration in plasma in the series with Rat [9] (5 min) came to 8.46 ng/mL; with Rat [9] (9 h), 44.8 ng/mL; with Rat [10] (1 h) it was 3650 ng/mL; with Rat [10] (24 h), 26.8 ng/mL.

Take `CCCCOC(=O)c1ccccc1C(=O)O` [Mono-n-butyl phthalate]: the concentration in plasma with Rat [12] came to 4780 ng/mL; in the series with Rat [13], 38500 ng/mL; with Rat [14] it was 16800 ng/mL; with Rat [15], 601 ng/mL; in the series with Rat [16], 3830 ng/mL; with Rat [17], 16900 ng/mL.

With `O=C(O)C(F)(F)C(F)(F)C(F)(F)C(F)(F)C(F)(F)C(F)(F)C(F)(F)C(F)(F)C(F)(F)F` [Perfluorodecanoic acid], the concentration in liver in the series with Rat [18] came to 105000 ng/g; in the series on Rat [19] it was 48000 ng/g. The same molecule showed a concentration in kidney in the series with Rat [20] of 2910 ng/g. The concentration in brain with Rat [21] was 644 ng/g.

On to `CCC1(c2ccccc2)C(=O)NC(=O)NC1=O` [Phenobarbital], for which the values for the concentration in plasma in the series on Rat [22], in the series with Rat [23] and in the series on Rat [24] were 3100 ng/mL, 2930 ng/mL and 8210 ng/mL, respectively.

With `O=C(O)CSCC(=O)O` [Thiodiglycolic Acid], the figures for the concentration in thymus with Rat [25] and in the series with Rat [26] were 395 ng/g and 657 ng/g, respectively. Also, the concentration in liver in the series with Rat [27] turned out to be 60100 ng/g; with Rat [30], 183000 ng/g; in the series with Rat [32], 4910 ng/g. The concentration in heart in the series with Rat [28] came out at 272 ng/g; in the series on Rat [29], 642 ng/g; in the series with Rat [31], 558 ng/g; in the series with Rat [33], 620 ng/g. In addition, in the series on Rat [34], the concentration in plasma stood at 304 ng/mL.

In the case of `O=C(O)C(Cl)Cl` [dichloroacetic acid], the concentration in plasma worked out at 30400 ng/mL in the series on Rat [35], 5 ng/mL with human (-1 h), 4 ng/mL in the series on human (-2 h) and 5 ng/mL in the series on human (-3 h).

Consider `O=C(O)C(Cl)(Cl)Cl` [trichloroacetic acid], for which the “amount in urine after dosing” value in the series on dog (22 h) amounted to 8.68 mg; with dog (46 h), 3 mg; with dog (70 h), 1.93 mg.

(Values after EPA's CvTdb concentration-time database.)
